This is an account of results in ChEMBL document CHEMBL1955766, “Structure guided development of novel thymidine mimetics targeting Pseudomonas aeruginosa thymidylate kinase: from hit to lead generation” (J Med Chem, 2012).

In one test the test system is Pseudomonas aeruginosa. The experiment in a line: Antibacterial activity against […], MexXY, MeyZ efflux pump- knock out Pseudomonas aeruginosa PAO280. The format is functional.
In turn, `Cn1c(=O)[nH]c2ncc(-c3cccc(F)c3)cc21` had an MIC of more than 256 µg/mL.

In turn, `Cn1c(=O)[nH]c2ncc(-c3cncnc3)cc21` gave an MIC of more than 256 µg/mL.

The compound `Cn1c(=O)[nH]c2ncc(-c3ccncc3)cc21` yielded an MIC of more than 256 µg/mL.

Turning to `CC(NC(=O)c1cccc(-c2cnc3[nH]c(=O)n(C)c3c2)c1)C(=O)O` (stereo not given), the MIC is more than 256 µg/mL.

In turn, `Cn1c(=O)[nH]c2ncc(-c3cccc(C(=O)NCCc4c[nH]cn4)c3)cc21` yielded an MIC of more than 256 µg/mL.

In turn, `Cn1c(=O)[nH]c2ncc(-c3cccc(C(=O)NCCCc4c[nH]cn4)c3)cc21` displayed an MIC of more than 256 µg/mL.

Compound `Cn1c(=O)[nH]c2ncc(-c3cccc(C(=O)NCCCc4cccc(C(=O)O)c4)c3)cc21` displayed an MIC of more than 256 µg/mL.

`Cn1c(=O)[nH]c2ncc(-c3cccc(O)c3)cc21`: the MIC was more than 256 µg/mL.

With `Cn1c(=O)[nH]c2ncc(-c3cccc(C(=O)NCCCc4cccnc4)c3)cc21`, the MIC was more than 256 µg/mL.

With `Cl.Cn1c(=O)[nH]c2ncc(-c3ccc(CN)cc3)cc21`, the MIC is more than 256 µg/mL.

Regarding `Cn1c(=O)[nH]c2ncc(-c3cccc(C(=O)NCC(Cc4ccccc4)C(=O)O)c3)cc21` (racemic), the MIC was more than 256 µg/mL.

In the case of `Cn1c(=O)[nH]c2ncc(-c3cccnc3)cc21`, the MIC is more than 256 µg/mL.

On to `Cn1c(=O)[nH]c2ncc(-c3cccc(C(=O)NCCc4ccncc4)c3)cc21`, for which the MIC is more than 256 µg/mL.

`CN(C)C(=O)c1cccc(-c2cnc3[nH]c(=O)n(C)c3c2)c1` gave an MIC of more than 256 µg/mL.

Compound `Cn1c(=O)[nH]c2ncc(-c3cccc(C(=O)NCC(N)=O)c3)cc21` came in with a minimal inhibitory concentration (MIC) of more than 256 µg/mL.

`CC(=O)Nc1cccc(-c2cnc3[nH]c(=O)n(C)c3c2)c1` had an MIC of more than 256 µg/mL.

In turn, `Cn1c(=O)[nH]c2ncc(-c3cccc(C(=O)NCCCc4ccc(C(F)(F)F)cc4)c3)cc21` had an MIC of more than 256 µg/mL.

In the case of `Cn1c(=O)[nH]c2ncc(-c3cccc(C(=O)NCCCN4CCOCC4)c3)cc21`, the MIC is more than 256 µg/mL.

Turning to `Cl.Cn1c(=O)[nH]c2ncc(-c3cccc(C(=O)NCCCc4cccc(CN)c4)c3)cc21`, the MIC was more than 256 µg/mL.

For `CC(=O)c1cccc(-c2cnc3[nH]c(=O)n(C)c3c2)c1`, the minimal inhibitory concentration (MIC) is more than 256 µg/mL.

Regarding `Cn1c(=O)[nH]c2ncc(-c3cccc(S(N)(=O)=O)c3)cc21`, the MIC is more than 256 µg/mL.

`Cn1c(=O)[nH]c2ncc(-c3ccc(C(N)=O)cc3)cc21` returned an MIC of more than 256 µg/mL.

Consider `Cn1c(=O)[nH]c2ncc(-c3ccc(O)cc3)cc21`, for which the MIC was more than 256 µg/mL.

For the compound `Cn1c(=O)[nH]c2ncc(-c3cccc(CO)c3)cc21`, the minimal inhibitory concentration (MIC) is more than 256 µg/mL.

Another test has as its target T1, Thymidylate kinase (Homo sapiens) (UniProt P23919).
T1 sequence (whole entry): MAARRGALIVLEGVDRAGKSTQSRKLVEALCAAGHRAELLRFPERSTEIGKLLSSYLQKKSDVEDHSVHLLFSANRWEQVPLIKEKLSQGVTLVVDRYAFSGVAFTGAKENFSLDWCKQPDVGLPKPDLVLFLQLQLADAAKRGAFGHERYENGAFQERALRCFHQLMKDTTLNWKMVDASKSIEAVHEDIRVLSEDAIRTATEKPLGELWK
The experiment in a line: Inhibition of human thymidylate kinase using dTMP as substrate at 200 uM after 30 mins by fluorescence analysis. The method in brief: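 Inhibitor range 0.39–200 μM. Reaction runs 2 min at room temperature, then ADP-detection reagents for 30 min. Read-out is fluorescence at ex 485/em 535 nm. Percent inhibition is corrected using no-enzyme and 5 μM ADP interference controls.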
The compound `Cn1c(=O)[nH]c2ncc(-c3cccc(C(=O)NCCCc4ccc(C(F)(F)F)cc4)c3)cc21` showed an inhibition of 55%.

The next test relates to Pseudomonas aeruginosa. Description: Antibacterial activity against Pseudomonas aeruginosa PAO1. The format is functional.
With `Cn1c(=O)[nH]c2ncc(-c3cccc(F)c3)cc21`, the MIC was more than 256 µg/mL.

`Cn1c(=O)[nH]c2ncc(-c3cncnc3)cc21` showed an MIC of more than 256 µg/mL.

With `Cn1c(=O)[nH]c2ncc(-c3ccncc3)cc21`, the MIC is more than 256 µg/mL.

Regarding `CC(NC(=O)c1cccc(-c2cnc3[nH]c(=O)n(C)c3c2)c1)C(=O)O` (stereo not given), the minimum inhibitory concentration (MIC) was more than 256 µg/mL.

For the compound `Cn1c(=O)[nH]c2ncc(-c3cccc(C(=O)NCCc4c[nH]cn4)c3)cc21`, the MIC was more than 256 µg/mL.

Regarding `Cn1c(=O)[nH]c2ncc(-c3cccc(C(=O)NCCCc4c[nH]cn4)c3)cc21`, the MIC was more than 256 µg/mL.

The compound `Cn1c(=O)[nH]c2ncc(-c3cccc(C(=O)NCCCc4cccc(C(=O)O)c4)c3)cc21` registered a minimal inhibitory concentration (MIC) of more than 256 µg/mL.

Compound `Cn1c(=O)[nH]c2ncc(-c3cccc(O)c3)cc21` yielded an MIC of more than 256 µg/mL.

Take `Cn1c(=O)[nH]c2ncc(-c3cccc(C(=O)NCCCc4cccnc4)c3)cc21`: the minimal inhibitory concentration (MIC) is more than 256 µg/mL.

As for `Cl.Cn1c(=O)[nH]c2ncc(-c3ccc(CN)cc3)cc21`, the MIC is more than 256 µg/mL.

For `Cn1c(=O)[nH]c2ncc(-c3cccc(C(=O)NCC(Cc4ccccc4)C(=O)O)c3)cc21` (racemic), the MIC was more than 256 µg/mL.

On to `Cn1c(=O)[nH]c2ncc(-c3cccnc3)cc21`, for which the MIC is more than 256 µg/mL.

The compound `Cn1c(=O)[nH]c2ncc(-c3cccc(C(=O)NCCc4ccncc4)c3)cc21` came in with an MIC of more than 256 µg/mL.

In the case of `CN(C)C(=O)c1cccc(-c2cnc3[nH]c(=O)n(C)c3c2)c1`, the MIC was more than 256 µg/mL.

`Cn1c(=O)[nH]c2ncc(-c3cccc(C(=O)NCC(N)=O)c3)cc21`: the MIC is more than 256 µg/mL.

`CC(=O)Nc1cccc(-c2cnc3[nH]c(=O)n(C)c3c2)c1` returned an MIC of more than 256 µg/mL.

As for `Cn1c(=O)[nH]c2ncc(-c3cccc(C(=O)NCCCc4ccc(C(F)(F)F)cc4)c3)cc21`, the MIC is more than 256 µg/mL.

Regarding `Cn1c(=O)[nH]c2ncc(-c3cccc(C(=O)NCCCN4CCOCC4)c3)cc21`, the MIC was more than 256 µg/mL.

With `Cl.Cn1c(=O)[nH]c2ncc(-c3cccc(C(=O)NCCCc4cccc(CN)c4)c3)cc21`, the MIC was more than 256 µg/mL.

`CC(=O)c1cccc(-c2cnc3[nH]c(=O)n(C)c3c2)c1`: the MIC was more than 256 µg/mL.

In the case of `Cn1c(=O)[nH]c2ncc(-c3cccc(S(N)(=O)=O)c3)cc21`, the MIC was more than 256 µg/mL.

With `Cn1c(=O)[nH]c2ncc(-c3ccc(C(N)=O)cc3)cc21`, the minimum inhibitory concentration (MIC) was more than 256 µg/mL.

Regarding `Cn1c(=O)[nH]c2ncc(-c3ccc(O)cc3)cc21`, the MIC was more than 256 µg/mL.

Take `Cn1c(=O)[nH]c2ncc(-c3cccc(CO)c3)cc21`: the MIC is more than 256 µg/mL.

The next test has as its target T2, Thymidylate kinase (Homo sapiens, UniProt P23919).
T2 sequence (P23919 whole entry): T1 sequence (whole entry)
The experiment in a line: Inhibition of human thymidylate kinase using dTMP as substrate after 30 mins by fluorescence analysis.
`Cn1c(=O)[nH]c2ncc(-c3cccc(C(=O)NCCCc4ccc(C(F)(F)F)cc4)c3)cc21` registered an IC50 of 124 µM.

Tested on in the next test: not listed separately
The experiment in a line: Selectivity ratio of IC50 for human thymidylate kinase to IC50 for Pseudomonas aeruginosa thymidylate kinase. The method in brief:
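Compound tested at 0.39–200 μM. Reaction 2 min at room temperature, then ADP detection reagents 30 min. Fluorescence read at ex 485/em 535 nm, corrected using 5 μM ADP interference controls and no-enzyme controls. Result is the ratio against the PaTMK coupled-assay IC50.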
`Cn1c(=O)[nH]c2ncc(-c3cccc(C(=O)NCCCc4ccc(C(F)(F)F)cc4)c3)cc21`: the Ratio IC50 is more than 1000.

Tested on in the next test: not listed separately
Description: Inhibition of Pseudomonas aeruginosa thymidylate kinase expressed in Escherichia coli BL21 (DE3) cells assessed as phosphorylation of dTMP to dTDP after 20 mins by spectrophotometric analysis. The method in brief:
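PaTMK from pET15b in E. coli BL21 DE3, purified by HisTrap and Superdex 200, used at 40 nM. dTDP formation was coupled via PK/LDH/NDP kinase to NADH oxidation (A340) over 20 min at 25 °C.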
For the compound `Cn1c(=O)[nH]c2ncc(-c3cccc(F)c3)cc21`, the IC50 was more than 200 µM.

With `Cn1c(=O)[nH]c2ncc(-c3cncnc3)cc21`, the half-maximal inhibitory concentration (IC50) is more than 200 µM.

`Cn1c(=O)[nH]c2ncc(-c3ccncc3)cc21`: the IC50 worked out at 152 µM.

On to `CC(NC(=O)c1cccc(-c2cnc3[nH]c(=O)n(C)c3c2)c1)C(=O)O` (stereo not given), for which the IC50 amounted to 5 µM.

Consider `Cn1c(=O)[nH]c2ncc(-c3cccc(C(=O)NCCc4c[nH]cn4)c3)cc21`, for which the 50% inhibitory concentration (IC50) was found to be 2.3 µM.

Consider `Cn1c(=O)[nH]c2ncc(-c3cccc(C(=O)NCCCc4c[nH]cn4)c3)cc21`, for which the IC50 is 0.99 µM.

`Cn1c(=O)[nH]c2ncc(-c3cccc(C(=O)NCCCc4cccc(C(=O)O)c4)c3)cc21`: the IC50 is 2.4 µM.

Take `Cn1c(=O)[nH]c2ncc(-c3cccc(O)c3)cc21`: the IC50 amounted to 11 µM.

On to `Cn1c(=O)[nH]c2ncc(-c3cccc(C(=O)NCCCc4cccnc4)c3)cc21`, for which the IC50 is 0.51 µM.

Regarding `Cl.Cn1c(=O)[nH]c2ncc(-c3ccc(CN)cc3)cc21`, the IC50 came out at 4.9 µM.

Regarding `Cn1c(=O)[nH]c2ncc(-c3cccc(C(=O)NCC(Cc4ccccc4)C(=O)O)c3)cc21` (racemic), the IC50 is 0.25 µM.

`Cn1c(=O)[nH]c2ncc(-c3cccnc3)cc21`: the IC50 amounted to 66 µM.

As to `Cn1c(=O)[nH]c2ncc(-c3cccc(C(=O)NCCc4ccncc4)c3)cc21`, the IC50 was 2 µM.

Take `CN(C)C(=O)c1cccc(-c2cnc3[nH]c(=O)n(C)c3c2)c1`: the concentration for half-maximal inhibition (IC50) was 104 µM.

In the case of `Cn1c(=O)[nH]c2ncc(-c3cccc(C(=O)NCC(N)=O)c3)cc21`, the IC50 came to 0.88 µM.

For `CC(=O)Nc1cccc(-c2cnc3[nH]c(=O)n(C)c3c2)c1`, the IC50 turned out to be 3.4 µM.

As for `Cn1c(=O)[nH]c2ncc(-c3cccc(C(=O)NCCCc4ccc(C(F)(F)F)cc4)c3)cc21`, the IC50 is 0.16 µM.

Consider `Cn1c(=O)[nH]c2ncc(-c3cccc(C(=O)NCCCN4CCOCC4)c3)cc21`, for which the concentration for half-maximal inhibition (IC50) is 5.8 µM.

Regarding `Cl.Cn1c(=O)[nH]c2ncc(-c3cccc(C(=O)NCCCc4cccc(CN)c4)c3)cc21`, the IC50 turned out to be 2.2 µM.

As to `CC(=O)c1cccc(-c2cnc3[nH]c(=O)n(C)c3c2)c1`, the IC50 came to 13 µM.

For the compound `Cn1c(=O)[nH]c2ncc(-c3cccc(S(N)(=O)=O)c3)cc21`, the half-inhibitory concentration (IC50) is more than 200 µM.

Take `Cn1c(=O)[nH]c2ncc(-c3ccc(C(N)=O)cc3)cc21`: the IC50 was more than 200 µM.

Consider `Cn1c(=O)[nH]c2ncc(-c3ccc(O)cc3)cc21`, for which the IC50 turned out to be 21 µM.

As for `Cn1c(=O)[nH]c2ncc(-c3cccc(CO)c3)cc21`, the IC50 worked out at 37 µM.

A word on the MIC: it is the lowest concentration found to suppress growth. Low readings indicate greater potency, high ones weaker potency. In general, inhibition refers to how much of the control response was suppressed. Low readings indicate a response near the control, high ones a response far below the control. One may read the IC50 as the midpoint of a concentration-inhibition curve.
